Here are results for two compounds from ChEMBL document CHEMBL1122777, “Effect of tellurium position on the myocardial uptake of radioiodinated 18-iodotellura-17-octadecenoic acid analogues” (1984).

The test system of test [1] is Rattus norvegicus. Briefly: Liver uptake after 3 day was determined in female Fischer rats after [125I]-labeled compound complexed with bovine serum albumin was injected intravenously. The test is classed as functional. Summed up:
(§1)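 Female Fischer 344 rats (fed ad libitum) under ether anaesthesia received the ¹²⁵I fatty acid in a lateral tail vein. Dose was ~3.8–4.8 μCi per rat (sp act ~125–240 mCi/mmol), given in 0.5 mL 6% bovine albumin (final ethanol 10%) after filtration. Four rats per time point were used. Tissue radioactivity is % injected dose/g, mean with range, calculated against standards of the injected solution.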

Test [2] concerns Rattus norvegicus. Briefly: Lungs uptake after 1 day was determined in female Fischer rats after [125I]-labeled compound complexed with bovine serum albumin was injected intravenously. The format is functional. The method, boiled down:
as §1

Test [3] deals with Rattus norvegicus. Briefly: Kidney uptake after 30 min was determined in female Fischer rats after [125I]-labeled compound complexed with bovine serum albumin was injected intravenously. The test is classed as functional. The method, boiled down: as §1
Test [4] has as its system Rattus norvegicus. Briefly: Blood uptake after 3 day was determined in female Fischer rats after [125I]-labeled compound complexed with bovine serum albumin was injected intravenously. The format is functional. Summed up: as §1
Test [5] in a line: Ratio of heart to liver uptake after 60 min was determined in female Fischer rats after [125I]-labeled compound complexed with bovine serum albumin was injected intravenously. The test is classed as functional. Summed up:
(§2)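 Female Fischer 344 rats (food and water ad libitum) given the 125I-labelled fatty acid in 6% bovine albumin with 10% final ethanol, filtered, 0.5 mL into a lateral tail vein under ether anaesthesia. Four rats per time point. Tissue activity expressed as % injected dose/g against assayed injectate standards. Mean heart/tissue ratios were calculated from mean %ID/g values.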

The test system of test [6] is Rattus norvegicus. Briefly: Kidney uptake after 60 min was determined in female Fischer rats after [125I]-labeled compound complexed with bovine serum albumin was injected intravenously. The test is classed as functional. Summed up: as §1
The nature of test [7]: Ratio of heart to blood uptake after 120 min was determined in female Fischer rats after [125I]-labeled compound complexed with bovine serum albumin was injected intravenously. The test is classed as functional. Summed up:
as §2

The test system of test [8] is Rattus norvegicus. Briefly: Heart uptake after 3 day was determined in female Fischer rats after [125I]-labeled compound complexed with bovine serum albumin was injected intravenously. The test is classed as functional. Summed up: as §1
For test [9], the system named is Rattus norvegicus. Briefly: Heart uptake after 4 hr was determined in female Fischer rats after [125I]-labeled compound complexed with bovine serum albumin was injected intravenously. The format is functional. Summed up:
as §1

The subject of test [10] is Rattus norvegicus. Briefly: Kidney uptake after 5 min was determined in female Fischer rats after [125I]-labeled compound complexed with bovine serum albumin was injected intravenously. The test is classed as functional. The method, boiled down:
as §1

Test [11] relates to Rattus norvegicus. Briefly: Kidney uptake after 3 days was determined in female Fischer rats after [125I]-labeled compound complexed with bovine serum albumin was injected intravenously. The format is functional. Summed up: as §1
Test [12] deals with Rattus norvegicus. Briefly: Thyroid uptake after 60 min was determined in female Fischer rats after [125I]-labeled compound complexed with bovine serum albumin was injected intravenously. The test is classed as functional. Summed up:
(§3)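 Female Fischer 344 rats with free access to food and water. The 125I-labelled fatty acid (~3.8–4.8 μCi; sp act. ~125–240 mCi/mmol) was complexed with 6% bovine serum albumin (10% final ethanol), filtered, and 0.5 mL was injected via a lateral tail vein under ether anaesthesia. Four rats per time point. Values are mean % injected dose/g, calculated against injectate standards. Thyroid weight was taken as 7.5 mg/100 g body weight.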

The test system of test [13] is Rattus norvegicus. Briefly: Thyroid uptake after 5 min was determined in female Fischer rats after [125I]-labeled compound complexed with bovine serum albumin was injected intravenously. The format is functional. The method, boiled down: as §3
Test [14] has as its system Rattus norvegicus. Briefly: Kidney uptake after 2 hr was determined in female Fischer rats after [125I]-labeled compound complexed with bovine serum albumin was injected intravenously. The test is classed as functional. The method, boiled down:
as §1

Test [15] in a line: Ratio of heart to lungs uptake after 120 min was determined in female Fischer rats after [125I]-labeled compound complexed with bovine serum albumin was injected intravenously. The format is functional. Summed up: as §2
A short description of test [16]: Ratio of heart to blood uptake after 60 min was determined in female Fischer rats after [125I]-labeled compound complexed with bovine serum albumin was injected intravenously. The test is classed as functional. Summed up:
as §2

For test [17], the system named is Rattus norvegicus. Briefly: Kidney uptake after 1 day was determined in female Fischer rats after [125I]-labeled compound complexed with bovine serum albumin was injected intravenously. The format is functional. The method, boiled down:
as §1

A short description of test [18]: Ratio of heart to lungs uptake after 30 min was determined in female Fischer rats after [125I]-labeled compound complexed with bovine serum albumin was injected intravenously. The test is classed as functional. Summed up:
as §2

The nature of test [19]: Ratio of heart to kidneys uptake after 60 min was determined in female Fischer rats after [125I]-labeled compound complexed with bovine serum albumin was injected intravenously. The test is classed as functional, Heart/Kidney. The method, boiled down:
as §2

Test [20] deals with Rattus norvegicus. Briefly: Kidney uptake after 4 hr was determined in female Fischer rats after [125I]-labeled compound complexed with bovine serum albumin was injected intravenously. The format is functional. Summed up:
as §1

Test [21] can be described thus: Ratio of heart to lungs uptake after 240 min was determined in female Fischer rats after [125I]-labeled compound complexed with bovine serum albumin was injected intravenously. The format is functional. Summed up:
as §2

Test [22] concerns Rattus norvegicus. Briefly: Kidneys uptake after 30 min was determined in female Fischer rats after [125I]-labeled compound complexed with bovine serum albumin was injected intravenously. The test is classed as functional. Summed up:
as §1

Test [23] deals with Rattus norvegicus. Briefly: Kidneys uptake after 60 min was determined in female Fischer rats after [125I]-labeled compound complexed with bovine serum albumin was injected intravenously. The test is classed as functional. Summed up: as §1
For test [24], the system named is Rattus norvegicus. Briefly: Kidneys uptake after 1 day was determined in female Fischer rats after [125I]-labeled compound complexed with bovine serum albumin was injected intravenously. The test is classed as functional. Summed up: as §1
Test [25] deals with Rattus norvegicus. Briefly: Heart uptake after 3 days was determined in female Fischer rats after [125I]-labeled compound complexed with bovine serum albumin was injected intravenously. The format is functional. Summed up: as §1
Test [26] concerns Rattus norvegicus. Briefly: Kidneys uptake after 3 days was determined in female Fischer rats after [125I]-labeled compound complexed with bovine serum albumin was injected intravenously. The format is functional. Summed up: as §1
For test [27], the system named is Rattus norvegicus. Briefly: Blood uptake after 3 days was determined in female Fischer rats after [125I]-labeled compound complexed with bovine serum albumin was injected intravenously. The format is functional. Summed up: as §1
Test [28] deals with Rattus norvegicus. Briefly: Liver uptake after 3 days was determined in female Fischer rats after [125I]-labeled compound complexed with bovine serum albumin was injected intravenously. The format is functional. Summed up:
as §1

The subject of test [29] is Rattus norvegicus. Briefly: Kidneys uptake after 5 min was determined in female Fischer rats after [125I]-labeled compound complexed with bovine serum albumin was injected intravenously. The format is functional. The method, boiled down:
as §1

For test [30], the system named is Rattus norvegicus. Briefly: Kidneys uptake after 4 hr was determined in female Fischer rats after [125I]-labeled compound complexed with bovine serum albumin was injected intravenously. The test is classed as functional. Summed up: as §1
The test system of test [31] is Rattus norvegicus. Briefly: Kidneys uptake after 2 hr was determined in female Fischer rats after [125I]-labeled compound complexed with bovine serum albumin was injected intravenously. The test is classed as functional. Summed up: as §1

Regarding `O=C(O)CCCCCCC[Te]CCCCCCC/C=C/I`, the Injected dose/g in the test on Rattus norvegicus [1] stood at 0.64%; in the test on Rattus norvegicus [2], 0.55%; in the test on Rattus norvegicus [3], 1.38%; in the test with Rattus norvegicus [4] it was 0.21%; in the test on Rattus norvegicus [6] it was 1.52%; in the test with Rattus norvegicus [8] it was 0.28%. Further, the Injected dose/g with Rattus norvegicus [9] was 3.51%; with Rattus norvegicus [10], 1.58%; in the test with Rattus norvegicus [11], 0.22%; in the test on Rattus norvegicus [12], 24.8%; with Rattus norvegicus [13] it was 9.21%; with Rattus norvegicus [14] it was 1.27%. In addition, the Injected dose/g with Rattus norvegicus [17] came to 0.59%; in the test on Rattus norvegicus [20] it was 1.19%. Besides, the Ratio in [5] is recorded as 1.06; in [7], 9; in test [15], 2.7; in test [16] it was 14; in test [18] it was 2.5; in test [19], 3.4. The Ratio in test [21] stood at 2.9.

Consider `O=C(O)CCCCCCCCC[Te]CCCCC/C=C/I`, for which the Injected dose/g is 1.85% with Rattus norvegicus [22]; 0.76% in the test with Rattus norvegicus [2]; 1.92% in the test with Rattus norvegicus [23]; 0.62% in the test on Rattus norvegicus [24]; 2.44% in the test with Rattus norvegicus [9]; 37% in the test with Rattus norvegicus [12]. Besides, the Injected dose/g with Rattus norvegicus [25] was 0.34%; in the test on Rattus norvegicus [13] it was 29%; with Rattus norvegicus [26], 0.21%; in the test on Rattus norvegicus [27], 0.34%; in the test on Rattus norvegicus [28] it was 0.19%; with Rattus norvegicus [29], 2.22%. The Injected dose/g in the test on Rattus norvegicus [30] was found to be 1.42%; in the test with Rattus norvegicus [31], 1.51%. The Ratio in [5] came to 0.7; in [7], 5; in [15], 1.9; in test [16], 5; in test [18], 1.6; in [19], 1. In test [21], the Ratio came out at 1.5.
